The values below come from ChEMBL document CHEMBL1135669, “Improving the oral efficacy of CNS drug candidates: discovery of highly orally efficacious piperidinyl piperidine M2 muscarinic receptor antagonists” (J Med Chem, 2002).

The subject of data set [1] is Rattus norvegicus. In words: ACh released compared with baseline (100%) in rat striatum after peroral administration (0-2 h,10 mg/kg, 20% HPbetaCD) using microdialysis assay. The format is functional. The method in brief:
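Rat striatal microdialysis: single oral dose of 10 mg/kg in 20% HPβCD vehicle. ACh in dialysate collected from 0 to 2 h, expressed as % of preinjection baseline (baseline = 100%). ACh release is measured in the presence of neostigmine. Stimulation over baseline was judged by Duncan's Multiple Range Statistic.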

The target of data set [2] is T1, Muscarinic acetylcholine receptor M2 (Homo sapiens, UniProt P08172).
T1 sequence (P08172 whole entry): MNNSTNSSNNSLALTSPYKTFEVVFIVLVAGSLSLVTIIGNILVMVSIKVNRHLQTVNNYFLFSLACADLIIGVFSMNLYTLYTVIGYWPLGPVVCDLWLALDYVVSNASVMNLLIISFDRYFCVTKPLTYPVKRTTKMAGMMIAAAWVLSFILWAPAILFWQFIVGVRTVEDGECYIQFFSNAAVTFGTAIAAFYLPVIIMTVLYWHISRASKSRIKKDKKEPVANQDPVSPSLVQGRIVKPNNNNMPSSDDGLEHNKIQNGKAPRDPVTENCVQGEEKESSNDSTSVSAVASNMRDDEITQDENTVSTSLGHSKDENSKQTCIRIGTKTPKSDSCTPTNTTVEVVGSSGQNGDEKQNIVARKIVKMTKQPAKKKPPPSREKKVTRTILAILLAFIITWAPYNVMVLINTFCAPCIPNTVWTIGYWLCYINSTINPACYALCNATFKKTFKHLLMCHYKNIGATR
In words: Binding affinity for human Muscarinic acetylcholine receptor M2.

The subject of data set [3] is Rattus norvegicus. Nature of the data set: Orally active dose in passive avoidance response (PAR). The class given is functional. The method in brief:
(§1)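 Rat passive avoidance response, a reference-memory cognitive paradigm, with oral dosing. The value is the orally active dose in mg/kg, defined as a significant change in latency over vehicle (4% MC), p < 0.05 by Dunnett's T test, n = 36.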

The species entered for another data set is Homo sapiens. Nature of the data set: Percent of Parent compound remaining after 20 min incubation with human liver microsomes (Human microsomal stability). The format is functional. An outline of the steps:
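Compounds at 10 μg/mL were incubated with human liver microsomes for 20 min. Metabolic stability is reported as % parent compound remaining.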
In general terms: Liver microsomes are a subcellular fraction often used to study metabolism.

Data set [4] has as its system Rattus norvegicus. In words: Orally active dose in passive avoidance response (PAR); inactive. The class given is functional, organism-based. The method in brief:
as §1

For data set [5], the system named is Rattus norvegicus. Nature of the data set: ACh released compared with baseline (100%) in rat striatum after iv administration (0-2 h,10 mg/kg, 20% HPbetaCD) using microdialysis assay. The class given is functional.
A short description of data set [6]: Area under curve (high throughput single measurement) after peroral administration (10 mg/kg, 0-6 hr) in rat was determined. The conditions noted are these: in vivo, po.

The structures appear in SMILES notation. Active and inactive are the calls of the source.

Regarding `CC(=C1CCN(C2CCN(C(=O)c3cccc(C)c3N)CC2)CC1)c1ccc([S+]([O-])C(C)C)cc1` (single isomer, unassigned; (+)), the Activity in the data set on Rattus norvegicus [1] was 225%. Besides, in data set [2], the affinity, expressed as Ki, was 0.89 nM. This compound also registered a PAR in the data set with Rattus norvegicus [3] of 0.0001 mg/kg.

As to `COc1ccc(S(=O)(=O)c2ccc(C3(C4CCN(C5CCN(C(=O)c6ccc(F)c7ccccc67)CC5)CC4)OCCO3)cc2)cc1`, the Activity with Rattus norvegicus [1] amounted to 180%. In the data set on Rattus norvegicus [3], the PAR turned out to be 0.1 mg/kg.

Turning to `CC(=C1CCN(C2CCN(C(=O)c3ccc(F)c4ccccc34)CC2)CC1)c1ccc([S+]([O-])C(C)C)cc1` (stereo in doubt; 13) [listing 1 of 2 here], the Activity in the data set listed under Homo sapiens was found to be 66%. Consider `CC(=C1CCN(C2CCN(C(=O)c3cccc(C)c3N)CC2)CC1)c1ccc([S+]([O-])C(C)C)cc1` (single isomer, unassigned; (-)), for which the Ki (commonly a measure of affinity in units of concentration, obtained from inhibition or displacement) in data set [2] stood at 12 nM. Compound `CC(=C1CCN(C2CCN(C(=O)c3cccc(C)c3N)CC2)CC1)c1ccc([S+]([O-])C(C)C)cc1` (stereo in doubt; 14) [listing 1 of 2 here] had a Ki in data set [2] of 6.6 nM.

In the case of `CC(C)Sc1ccc(CC2CCN(C3CCN(C(=O)c4cccc5ccccc45)CC3)CC2)cc1`, the result with Rattus norvegicus [4] was inactive. The results for the Activity in the data set on Rattus norvegicus [1] and in the data set with Rattus norvegicus [5] were 110% and 210%, respectively. For `CC(=C1CCN(C2CCN(C(=O)c3ccc(F)c4ccccc34)CC2)CC1)c1ccc([S+]([O-])C(C)C)cc1` (single isomer, unassigned; (-)), the Activity with Rattus norvegicus [1] is 155%. The same compound returned a Ki in data set [2] of 2.4 nM. `CC(=C1CCN(C2CCN(C(=O)c3cccc(C)c3N)CC2)CC1)c1ccc(S(=O)(=O)C(C)C)cc1` gave a Ki in data set [2] of 32 nM. The Activity in the data set listed under Homo sapiens worked out at 80%. The compound `CC(C)S(=O)(=O)c1ccc(CC2CCN(C3CCN(C(=O)c4ccc(F)c5ccccc45)CC3)CC2)cc1` showed a Ki in data set [2] of 221 nM. As for `CC(=C1CCN(C2CCN(C(=O)c3cccc(C)c3N)CC2)CC1)c1ccc([S+]([O-])C(C)C)cc1` (stereo in doubt; 14) [listing 2 of 2 here], the Activity in the data set listed under Homo sapiens stood at 64%. In the case of `CC(=C1CCN(C2CCN(C(=O)c3ccc(F)c4ccccc34)CC2)CC1)c1ccc(S(=O)(=O)C(C)C)cc1`, the affinity in data set [2] corresponds to a Ki of 9.6 nM. Besides, in the data set filed under Homo sapiens, the Activity turned out to be 74%.

Turning to `CC(=C1CCN(C2CCN(C(=O)c3ccc(F)c4ccccc34)CC2)CC1)c1ccc([S+]([O-])C(C)C)cc1` (single isomer, unassigned; (+)), the Activity with Rattus norvegicus [1] was 179%. Moreover, in data set [2], affinity was put at a Ki of 1.3 nM. On to `CC(=C1CCN(C2CCN(C(=O)c3ccc(F)c4ccccc34)CC2)CC1)c1ccc([S+]([O-])C(C)C)cc1` (stereo in doubt; 13) [listing 2 of 2 here], for which, in data set [2], the Ki worked out at 2.7 nM.

For the compound `Cc1cccc(C(=O)N2CCC(N3CCC(Cc4ccc(S(=O)(=O)c5cccc(Cl)c5)cc4)CC3)CC2)c1N` [SCH-211803], the Activity with Rattus norvegicus [1] came out at 180%. Moreover, the exposure (AUC) (usually concentration integrated over time) at 6 h in data set [6] was determined as 908 ng·h/mL. Moreover, the PAR in the data set on Rattus norvegicus [3] stood at 0.001 mg/kg.
